For 96 compounds, cytotoxicity results are on record in ChEMBL document CHEMBL4513216, “Probing the Open Global Health Chemical Diversity Library for Multistage-Active Starting Points for Next-Generation Antimalarials” (ACS Infect Dis, 2020).

Each structure is given as a SMILES string.

This series is described as follows: Toxicity liver stage against HepG2, at 10uM. Format: cell-based. The arrangement: test concentration 10 uM, cell line HepG2-A16-CD81EGFP. As to conditions: human, HepG2-A16-CD81EGFP cells; read-out: INHIBITION
The gist of the method: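 Uninfected HepG2-A16-CD81EGFP cells, 3 × 10^3 per well, 1536-well, plated on prespotted compound at 10 μM final, parasite-free screening media added to match infected plates; puromycin 10 μM positive, DMSO 0.5% negative; run in parallel with 48 h PbLuc assay at 37 °C, 5% CO2; viability by CellTiter-Glo luminescence, normalized to controls.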
As for `CNC(=O)c1cccc(CCNc2ncc(Br)cn2)c1`, the cytotoxicity at 10 µM turned out to be 9.5%. Regarding `NCC(c1cccnc1)N1CCOCC1` (stereo unspecified), the cytotoxicity at 10 µM was determined as 4.32%. Consider `CN(C)c1ccc(C(=O)N2CCN(Cc3cscn3)CC2)cn1`, for which the cytotoxicity at 10 µM was -4.57%. To `O=c1c2sccc2ncn1CC(O)CN1CCOCC1` (stereo unspecified) belongs 7.27%. Then `CC(C)c1cc(C(=O)N2CCN(c3ncc4c(n3)CCOC4)CC2)on1`, with 1.57%; and `CCOC(=O)CN1CCC2(CC1)CC(NC(=O)c1ccccn1)CO2` (stereo unspecified), with 2.17%; and `COc1ccc(CN2CC[C@H]3O[C@@H](C(=O)NCC4CC4)CC[C@H]32)cc1`, with 7.31%. Then `CCc1nc(N)nc(NCc2cnn3cccnc23)c1C`, with 52.5%; and `Cc1ccc2c(c1)C1(CCNCC1)CC2NC(C)C` (stereo unspecified), with -9.73%; and `CC(=O)C1(c2ccccc2)CCN(C(=O)CC2CNCCO2)CC1` (stereo unspecified), with -4.46%. Consider `CN(Cc1ccccn1)C(=O)c1cc(CN2CCC(O)CC2)on1`, for which the cytotoxicity at 10 µM amounted to 0.852%. Then `CC(C)[C@@H]1CN(C2CCN(Cc3ccccc3)CC2)C[C@H]1NS(C)(=O)=O`, with -10.7%. Then `O=C1NC(c2ccccc2)=N[C@@]12CC[C@@H]1CN(Cc3ccncc3)C[C@@H]12`, with 11.9%; and `O=C1NCCCC12CCN(Cc1ccc(-c3ccccc3)s1)C2` (stereo unspecified), with 16.9%. To `NCc1cccc(-c2cccnc2C(=O)NCCN2CCCC2)c1` belongs -6.9%; to `O=C(CN1CCN(C(=O)c2cccc(-c3ccoc3)c2)CC1)C1CC1`, 0.504%.

As for `COCCn1c2c(ccc1=O)CCN(C(=O)Cc1cccs1)CC2`, the cytotoxicity at 10 µM turned out to be 1.44%. Then `CSc1nc2cc(C)n(CC(N)=O)c2c(=O)n1CC(C)C`, with -11.3%; and `O=C1CC(c2ccc(F)cc2)Cc2[nH]c(=O)c(C(=O)O)cc21` (stereo unspecified), with -3.65%; and `Cc1nc[nH]c1-c1nccn1CCN1CCCOC1=O`, with -2.32%.

With `CC(C)(C)OC(=O)CNC(=O)CCc1nnc(-c2ccsc2)o1`, the cytotoxicity at 10 µM was -10.2%. With `Cc1ccc(C2(C(=O)NCCCn3cccn3)CCOCC2)cc1`, the cytotoxicity at 10 µM was 9.73%. Then `CC(=O)N1CC(c2ccnc(Nc3ccc(C)cn3)n2)C1`, with -31.1%; and `Cc1ccc2c(c1)SCC(=O)N2CC(=O)N1CCCC1c1nccs1` (stereo unspecified), with 12.4%. Turning to `CCN(CC)S(=O)(=O)N1CCCC1c1cccc(Nc2ncc(C)s2)n1` (stereo unspecified), the cytotoxicity at 10 µM is -39.3%. As to `CN1CCCN(CC(=O)N2CCc3[nH]c(-c4ccccc4)nc3C2)CC1`, the cytotoxicity at 10 µM is -0.0342%. Then `COCCC1(CNC(=O)NCC2CCCN(C)C2)CCC1` (stereo unspecified), with -1.11%; and `CS(=O)(=O)Cc1cccc(C(=O)N2CCCC(n3cccn3)C2)c1` (stereo unspecified), with 5.05%; and `CCC(C(=O)NCC1CCN(c2cnn(C)c(=O)c2)CC1)n1cccn1` (stereo unspecified), with 6.01%. To `Cc1cc(C(=O)NCc2cccnc2N(C)C)c(C)o1` belongs -9.51%; to `O=C(NCc1ccccn1)Nc1cc(C(F)(F)F)c[nH]c1=O`, -2.87%. To `O=C(c1ccncc1)N1Cc2ccccc2OC2(CCOCC2)C1` belongs -1.03%; to `CC(O)CCN(C)C(=O)Nc1ccc(Br)cc1` (stereo unspecified), -2.1%.

With `CC(C)CC(NC(=O)c1ccco1)c1nc2cccnc2n1C` (stereo unspecified), the cytotoxicity at 10 µM was determined as 6.08%.

For `CCCN(C)c1ccc(C(=O)Nc2c(C)nn(C(C)C)c2C)cc1`, the cytotoxicity at 10 µM is -2.84%. Then `CN(C)c1ccc(C2CCN(c3cnccn3)CC2)nc1`, with -11.2%. On to `O=C(NCCc1ccncc1)[C@H]1CC[C@@H]2[C@@H](CCN2CC2CC2)O1`, for which the cytotoxicity at 10 µM stood at 0.545%. To `O=S(=O)(c1cn[nH]c1)N1C[C@@H](O)[C@H](N2CCc3ccccc3C2)C1` belongs -3.47%; to `COCC1CN(C(=O)c2cnc(C)cn2)Cc2ncnn2C1` (stereo unspecified), 2.31%; to `CC(C)Nc1ncc(CN2C[C@@H](CN3CCC(O)CC3)[C@@H](CO)C2)cn1`, 18.5%. Then `O=C(N1CCOCC(O)C1)C1(c2ccc(Cl)cc2)CCC1` (stereo unspecified), with -4.24%; and `Fc1cccc(C(NCc2ncc[nH]2)c2ccccc2)c1` (stereo unspecified), with 1.35%; and `COCCNC(=O)Cn1cc(NC(=O)c2cccc(Cl)c2Cl)cn1`, with -7.04%. Turning to `CCC1(C)Cc2ccccc2-c2nc(NCCCO)nc(O)c21` (stereo unspecified), the cytotoxicity at 10 µM came to 5.42%.

As for `CC(O)C1CCN(c2cc(Cl)ccc2C#N)CC1` (stereo unspecified), the cytotoxicity at 10 µM was determined as 4.92%. As for `CCn1c(C2CCNCC2)nn(Cc2ccc(C(=O)NC)o2)c1=O`, the cytotoxicity at 10 µM was determined as 6.8%. To `CC(C)Nc1nc(O)cc(C2CC(=O)N(Cc3ccccc3)C2)n1` (stereo unspecified) belongs -28.5%; to `CCOCC(O)CNc1cncc(Br)c1` (stereo unspecified), 4.21%; to `O=C(CSCc1ccncc1)NCC1CCN(C2CC2)C1` (stereo unspecified), 0.224%. Turning to `CSCC(C)N(C)S(=O)(=O)c1ccc(Cl)cc1C#N` (stereo unspecified), the cytotoxicity at 10 µM is -41.5%.

Take `O=C(C1CCOCC1)N1C[C@@H]2CC[C@H]1CN(C1Cc3ccccc3C1)C2`: the cytotoxicity at 10 µM was -0.317%. Then `O=C(OCc1ccccc1)N1CC[C@H]2CC(CO)O[C@@H]2C1` (stereo partly specified), with -97.7%; and `CN(Cc1nccn1CC(F)(F)F)C(=O)c1ccc(F)cc1F`, with 3.3%; and `Cc1nccn1CCN(C)c1nc(-c2ccc(Cl)cc2)nc2c1CNC2`, with -29.5%. Then `COc1ccccc1CC(=O)NC(CC(=O)O)c1ccc(C)cc1` (stereo unspecified), with 11.2%. As to `c1nc(-c2nc(C3CCOC3)no2)cs1` (stereo unspecified), the cytotoxicity at 10 µM was determined as 6.18%. For `Cc1ccoc1C(=O)N1CC[C@H]2O[C@@H](C)C[C@H]2C1`, the cytotoxicity at 10 µM is -4.93%. Consider `COc1ncccc1CN1C[C@@H]2COC[C@]2(COc2cccnc2)C1`, for which the cytotoxicity at 10 µM was -0.182%. For the compound `CN(C(=O)Cn1nc(-c2ccc(Cl)cc2)ccc1=O)C1CCS(=O)(=O)C1` (stereo unspecified), the cytotoxicity at 10 µM turned out to be 1.96%. As to `CCN1CCN(C(=O)c2cc(-c3cccn3C)n[nH]2)[C@H]2CS(=O)(=O)C[C@H]21`, the cytotoxicity at 10 µM is -12.5%. To `CCN1CCn2c(C)cnc2C12CCN(C(=O)c1ccco1)CC2` belongs 4.56%; to `Cc1nn(C)cc1-c1cc(C(F)(F)F)nc(NC2CCCCC2)n1`, 6.9%; to `COCCN1CCC2(CC1)CN(C(=O)c1cccs1)CCO2`, -14.1%. With `CCN1CC2(CC1=O)CN(C(=O)c1ccco1)CCN(C(=O)C(C)C)C2` (stereo unspecified), the cytotoxicity at 10 µM is -9.16%.

As for `CC(C)N1CCC2(CC1)C(=O)N(c1cccnc1)c1c(F)cccc12`, the cytotoxicity at 10 µM worked out at 7.13%. Then `CN(Cc1cccc(Cl)c1)S(=O)(=O)N1CCOCC1`, with -8.2%; and `O=C(c1ccc2cccc(F)c2n1)N1CCN(CCn2cccc2)CC1`, with 13.5%; and `CCN1CCN(c2ncc(-c3cc(C)no3)c(-c3ccco3)n2)CC1`, with -11%.

Regarding `CCC(C(=O)NCc1ccccn1)N(c1cccc(C)c1)S(C)(=O)=O` (stereo unspecified), the cytotoxicity at 10 µM came out at 0.383%. Then `O=C1[C@H]2CN(Cc3ccoc3)C[C@H]2CN1Cc1cccnc1`, with -76.5%; and `OC1(CNCCCN2CCc3ccccc32)CCNC1` (stereo unspecified), with 11.5%; and `OCCOc1cc(F)ccc1NCc1cccc(F)c1F`, with -6.14%. To `CC(C)N(C)CCC(=O)N1CCCC(c2ccc(C(=O)O)cc2)C1` (stereo unspecified) belongs -4.1%; to `O=C1[C@H]2CN(Cc3cccs3)C[C@H]2CN1CCN1CCCC1`, -12.7%. With `Cc1nc(-c2ccncc2)nc(N(C)CCc2ccncc2)c1C`, the cytotoxicity at 10 µM is 11.6%. On to `Cc1cc(C)c(Cn2cncn2)cc1CN1CC[C@@H]2CC[C@H](C1)N2`, for which the cytotoxicity at 10 µM is -3.96%. As to `CN(C)C(=O)Cc1ccccc1NCc1cccc(F)c1F`, the cytotoxicity at 10 µM came to 9.03%. As for `CCN(Cc1csc(CS(C)(=O)=O)n1)c1cccc(F)c1`, the cytotoxicity at 10 µM turned out to be 7.25%.

Turning to `O=C(NCCN1CCCCCC1=O)c1ccn(-c2ccc(F)cc2)n1`, the cytotoxicity at 10 µM is -8.62%. For `CCOC(=O)CNC(=O)NCc1cccn1Cc1ccc(F)cc1`, the cytotoxicity at 10 µM turned out to be 11.6%. For `COCCN(C)Cc1nc(-c2cccc(F)c2F)oc1C`, the cytotoxicity at 10 µM was determined as 2.56%. Then `O=C(c1ccc[nH]1)N1CCOCC12CCCC2`, with 12.3%; and `Cc1cc(C(=O)NCc2ccnc(N3CCN(C)CC3)c2)sc1C`, with -11.7%; and `CCn1nc2c(cc1=O)CN(Cc1nc(-c3ccco3)no1)CC2`, with -3.34%. In the case of `CC1CCN(S(=O)(=O)c2cccnc2)c2ccccc2S1` (stereo unspecified), the cytotoxicity at 10 µM was found to be 5%. Regarding `Cc1ncnc2c1CCN(C(=O)c1ccncc1F)CC2`, the cytotoxicity at 10 µM is -71.1%. Then `Cc1noc(-c2ccc(N3CCC[C@H]3CO)nc2)n1`, with 1.48%. To `COCc1noc(-c2ccc(N(C)Cc3c(C)n[nH]c3C)nc2)n1` belongs 0.897%; to `CCOCC(=O)N(Cc1ccco1)c1ccc(OC)c(F)c1`, -2.75%.

With `O=C(c1cnc(C2CC2)nc1)N1CCCC(c2nccs2)C1` (stereo unspecified), the cytotoxicity at 10 µM turned out to be 4.53%. Then `O=C(CN1C(=O)c2ccccc2C1=O)N1CCOC2(CCOCC2)C1`, with -5.15%. For `CSCCCNC(=O)C1CCC(=O)N(C2CCCC2)C1` (stereo unspecified), the cytotoxicity at 10 µM is -11.1%. To `CN(C)C(=O)CN1CCC2(C1)CN(CC1CCOC1)C2` (stereo unspecified) belongs 8.43%; to `Cc1oncc1C(=O)N1CCC2(CC1)C(c1cnn(C)c1)CC(=O)N2C` (stereo unspecified), -75.6%. As for `CCNC(c1cccnc1)c1ccc(F)c(C)c1` (stereo unspecified), the cytotoxicity at 10 µM is -1.77%. Regarding `CC(O)(CCc1ccccc1)CNC(=O)c1ccsc1` (stereo unspecified), the cytotoxicity at 10 µM is -1.18%.
